According to ChEMBL document CHEMBL1629556 (2008):
Converted amounts (≈) assume the structure as drawn. The source made the active and inactive calls. No cut-off for these calls is given here.

Experiments:
[1] = system: Staphylococcus aureus; assay: Antibacterial activity against Staphylococcus aureus isolate 2712 infected in Wistar rat thigh infection model assessed as bacterial load per gram of thigh at 200 mg/kg, sc administered 2 hrs postinfection and every 6 hrs thereafter for 1 day measured after 24 hrs (reference value: 8.6%); type: functional; conditions: route subcutaneous
[2] = system: Staphylococcus aureus; assay: Antibacterial activity against Staphylococcus aureus isolate 1552 by agar dilution method; type: functional
[3] = system: Staphylococcus aureus; assay: Antibacterial activity against Staphylococcus aureus isolate 29213 infected in Wistar rat thigh infection model assessed as bacterial load per gram of thigh at 200 mg/kg, sc administered 2 hrs postinfection and every 6 hrs thereafter for 1 day measured after 24 hrs (reference value: 8.6%); type: functional; conditions: route subcutaneous
[4] = system: Staphylococcus aureus; assay: Antibacterial activity against Staphylococcus aureus isolate 6083 assessed as reduction in bacterial count at 20 ug/ml after 24 hrs by time-kill assay; type: functional, organism-based
Procedure, shortened: (§1)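 Overnight Mueller-Hinton broth cultures were diluted in cation-adjusted MH broth. About 10^6 to 10^7 CFU went into MH broth with 20 μg/ml dicloxacillin at 35°C. Viable counts were made by spreading 0.1 ml at 0, 1, 3, 6, 9, 14, 24, 30, 42 and 48 h. Three runs, with the median CFU plotted semilogarithmically.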

[5] = system: Staphylococcus aureus; assay: Antibacterial activity against Staphylococcus aureus isolate 1326 infected in Wistar rat thigh infection model assessed as bacterial load per gram of thigh at 200 mg/kg, sc administered 2 hrs postinfection and every 6 hrs thereafter for 1 day measured after 24 hrs (reference value: 8.6%); type: functional; conditions: route subcutaneous
[6] = system: Staphylococcus aureus; assay: Antibacterial activity against Staphylococcus aureus isolate 2712 assessed as reduction in bacterial count at 20 ug/ml after 24 hrs by time-kill assay; type: functional, organism-based; procedure, shortened: as §1
[7] = system: Staphylococcus aureus; assay: Effect on growth of against Staphylococcus aureus isolate 4666 assessed as highest compound concentration at which cell growth occurred measured after 48 hrs in presence of 2% NaCl; type: functional
Procedure, shortened: (§2)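 Inocula of about 10^8 to 10^6 CFU came from a 4 McFarland suspension. Colonies were counted after 48 h at 35°C. Three runs, median CFU.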

[8] = system: Staphylococcus aureus; assay: Antibacterial activity against Staphylococcus aureus isolate 1326 by agar dilution method; type: functional
Procedure, shortened: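 mecA-positive clinical isolate collected October–November 2006, species confirmed on Vitek 2. MIC determined by agar dilution following CLSI guidelines, with 2-μg/ml concentration steps from 2 to 16 μg/ml.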

[9] = system: Staphylococcus aureus; assay: Antibacterial activity against Staphylococcus aureus isolate 1552 infected in Wistar rat thigh infection model assessed as bacterial load per gram of thigh at 200 mg/kg, sc administered 2 hrs postinfection and every 6 hrs thereafter for 1 day measured after 24 hrs (reference value: 8.6%); type: functional; conditions: route subcutaneous
[10] = system: Staphylococcus aureus; assay: Antibacterial activity against Staphylococcus aureus isolate 1306 infected in Wistar rat thigh infection model assessed as bacterial load per gram of thigh at 200 mg/kg, sc administered 2 hrs postinfection and every 6 hrs thereafter for 1 day measured after 24 hrs (reference value: 8.6%); type: functional; conditions: route subcutaneous
[11] = system: Staphylococcus aureus; assay: Antibacterial activity against mecA-negative Staphylococcus aureus isolate 29213 assessed as reduction in bacterial count at 20 ug/ml after 24 hrs by time-kill assay; type: functional, organism-based; procedure, shortened: as §1
[12] = system: Staphylococcus aureus; assay: Effect on growth of Staphylococcus aureus isolate 1326 assessed as highest compound concentration at which cell growth occurred measured after 48 hrs in presence of 2% NaCl; type: functional; procedure, shortened: as §2
[13] = system: Staphylococcus aureus; assay: Effect on growth of Staphylococcus aureus isolate 1326 assessed as highest compound concentration at which cell growth occurred measured after 48 hrs; type: functional
Procedure, shortened: (§3)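 Overnight cultures were set to 4 McFarland in cation-adjusted MH broth and spread at about 10^8, 10^7 and 10^6 CFU, or 10^4 if growth was confluent. Colonies were counted after 48 h at 35°C. Three runs, median CFU.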

[14] = system: Staphylococcus aureus; assay: Antibacterial activity against Staphylococcus aureus isolate 4666 assessed as reduction in bacterial count at 20 ug/ml after 24 hrs by time-kill assay; type: functional, organism-based; procedure, shortened: as §1
[15] = system: Staphylococcus aureus; assay: Antibacterial activity against Staphylococcus aureus isolate 1306 by agar dilution method; type: functional
[16] = system: Staphylococcus aureus; assay: Antibacterial activity against Staphylococcus aureus isolate 4666 by agar dilution method; type: functional
[17] = system: Staphylococcus aureus; assay: Antibacterial activity against Staphylococcus aureus isolate 6083 infected in Wistar rat thigh infection model assessed as bacterial load per gram of thigh at 200 mg/kg, sc administered 2 hrs postinfection and every 6 hrs thereafter for 1 day measured after 24 hrs (reference value: 8.6%); type: functional; conditions: route subcutaneous
[18] = system: Staphylococcus aureus; assay: Effect on growth of Staphylococcus aureus isolate 1552 assessed as highest compound concentration at which cell growth occurred measured after 48 hrs; type: functional; procedure, shortened: as §3
[19] = system: Staphylococcus aureus; assay: Antibacterial activity against Staphylococcus aureus isolate 4666 infected in Wistar rat thigh infection model assessed as bacterial load per gram of thigh at 200 mg/kg, sc administered 2 hrs postinfection and every 6 hrs thereafter for 1 day measured after 24 hrs (reference value: 8.6%); type: functional; conditions: route subcutaneous
[20] = system: Staphylococcus aureus; assay: Antibacterial activity against Staphylococcus aureus isolate 2712 by agar dilution method; type: functional
[21] = system: Staphylococcus aureus; assay: Effect on growth of Staphylococcus aureus isolate 1306 assessed as highest compound concentration at which cell growth occurred measured after 48 hrs; type: functional; procedure, shortened: as §3
[22] = system: Staphylococcus aureus; assay: Antibacterial activity against Staphylococcus aureus isolate 1552 assessed as reduction in bacterial count at 20 ug/ml after 24 hrs by time-kill assay; type: functional, organism-based; procedure, shortened: as §1
[23] = system: Staphylococcus aureus; assay: Antibacterial activity against mecA-negative Staphylococcus aureus isolate 29213 by agar dilution method; type: functional
[24] = system: Staphylococcus aureus; assay: Antibacterial activity against Staphylococcus aureus isolate 1306 assessed as reduction in bacterial count at 20 ug/ml after 24 hrs by time-kill assay; type: functional, organism-based; procedure, shortened: as §1
[25] = system: Staphylococcus aureus; assay: Effect on growth of Staphylococcus aureus isolate 4666 assessed as highest compound concentration at which cell growth occurred measured after 48 hrs; type: functional; procedure, shortened: as §3
[26] = system: Staphylococcus aureus; assay: Antibacterial activity against Staphylococcus aureus isolate 6083 by agar dilution method; type: functional
[27] = system: Staphylococcus aureus; assay: Effect on growth of mecA-negative Staphylococcus aureus isolate 29213 by assessed as highest compound concentration at which cell growth occurred measured after 48 hrs; type: functional; procedure, shortened: as §3
[28] = system: Staphylococcus aureus; assay: Antibacterial activity against Staphylococcus aureus isolate 1326 assessed as reduction in bacterial count at 20 ug/ml after 24 hrs by time-kill assay; type: functional, organism-based; procedure, shortened: as §1

## Cc1onc(-c2ccccc2)c1C(=O)N[C@@H]1C(=O)N2[C@@H]1SC(C)(C)[C@@H]2C(=O)O [OXACILLIN]
[1]
  Activity: 8.8%
[2]
  MIC: 1 µg/mL (≈ 2.49 µM)
[3]
  Activity: 12.4%
[4]
  inhibition: Active
[5]
  Activity: 4.3%
[6]
  inhibition: inactive
[7]
  Activity: 2 µg/mL
[8]
  MIC: 0.25 µg/mL (≈ 0.623 µM)
[9]
  Activity: 9.1%
[10]
  Activity: 9.7%
[11]
  inhibition: Active
[12]
  Activity: 1 µg/mL
[13]
  Activity: 0.5 µg/mL
[14]
  inhibition: Active
[15]
  MIC: 0.5 µg/mL (≈ 1.25 µM)
[16]
  MIC: 1 µg/mL (≈ 2.49 µM)
[17]
  Activity: 6.2%
[18]
  Activity: 64 µg/mL
[19]
  Activity: 10.4%
[20]
  MIC: 256 µg/mL (≈ 638 µM)
[21]
  Activity: 32 µg/mL
[22]
  inhibition: Active
[23]
  MIC: 0.125 µg/mL (≈ 0.311 µM)
[24]
  inhibition: Active
[25]
  Activity: 1 µg/mL
[26]
  MIC: 6 µg/mL (≈ 14.9 µM)
[27]
  Activity: 0.5 µg/mL
[28]
  inhibition: Active
